According to ChEMBL document CHEMBL3272327, “Hypocholesterolemic activity of 1,3-bis(substituted phenoxy)-2-propanones” (J Med Chem, 1976):

What was measured:
Rattus norvegicus [1] = assay: Hypocholesterolemic activity in [14C]palmitic acid-treated rat assessed as decrease in 14C fatty acid incorporation into cholesterol ester fraction in liver at 10 mg/kg/day administered for 1 week by scintillation counting analysis; type: functional; design: scale not given: the % may be the effect or the level left
Rattus norvegicus [2] = assay: Hypocholesterolemic activity in Sprague-Dawley rat assessed as serum cholesterol level at 10 mg/kg/day, po administered via intubation measured on day 10 by Liebermann-Burchard reaction (reference value: 100%); type: functional
Rattus norvegicus [3] = assay: Effect on testes weight in rat at 5 mg/kg/day administered for 16 days measured 24 hrs after last drug dosage relative to total body weight (reference value: 1.08 +/- 0.08%); type: ADME, organism-based, Testis; conditions: in vivo
Rattus norvegicus [4] = assay: Hypocholesterolemic activity in rat assessed as [14C]cholesterol level in liver at 10 mg/kg/day administered for 1 week measured after 22 hrs on day 7 by scintillation counting analysis (reference value: 19.80 +/- 2.93%); type: functional
How it was run: (§1)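 Male rats were dosed orally for 1 week (10 mg/kg/day) or with 1% CMC. On day 7 they received 5 μCi [4-14C]cholesterol orally and were killed after 22 hr. Organs were homogenized (10% in water); 0.1-cc aliquots of homogenate, urine, blood or feces were digested with Protosol. Samples were counted in toluene/Triton X-100 (2:1) scintillant with 0.4% PPO and 0.01% POPOP. Results are % of dose per tissue, N = 6.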

Rattus norvegicus [5] = assay: Effect on vesicular gland weight in rat at 5 mg/kg/day administered for 16 days measured 24 hrs after last drug dosage relative to total body weight (reference value: 0.10 +/- 0.04%); type: ADME, organism-based; conditions: in vivo
Rattus norvegicus [6] = assay: Effect on vas deferens and epididymis weight in rat at 10 mg/kg/day administered for 16 days measured 24 hrs after last drug dosage relative to total body weight (reference value: 0.22 to 0.24%); type: ADME, organism-based; conditions: in vivo
Rattus norvegicus [7] = assay: Hypocholesterolemic activity in rat assessed as [14C]cholesterol level in kidney at 10 mg/kg/day administered for 1 week measured after 22 hrs on day 7 by scintillation counting analysis (reference value: 0.69 +/- 0.27%); type: functional; how it was run: as §1
Rattus norvegicus [8] = assay: Effect on spleen weight in rat at 50 mg/kg/day administered for 16 days measured 24 hrs after last drug dosage relative to total body weight (reference value: 0.55 +/- 0.12%); type: ADME, organism-based; conditions: in vivo
Rattus norvegicus [9] = assay: Effect on vesicular gland weight in rat at 10 mg/kg/day administered for 16 days measured 24 hrs after last drug dosage relative to total body weight (reference value: 0.10 to 0.11%); type: ADME, organism-based; conditions: in vivo
Rattus norvegicus [10] = assay: Effect on liver weight in rat at 50 mg/kg/day administered for 16 days measured 24 hrs after last drug dosage relative to total body weight (reference value: 4.22 +/- 0.29%); type: ADME, organism-based; conditions: in vivo
Rattus norvegicus [11] = assay: Increase in lipase level in rat serum at 10 mg/kg/day administered for 16 days (reference value: 100 +/- 39%); type: functional
How it was run: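 Male Sprague-Dawley rats dosed orally at 10 mg/kg/day in 1% CMC for 16 days. Serum lipase was measured with a commercial serum lipase kit. Expressed as percent of vehicle control, N = 8.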

Rattus norvegicus [12] = assay: Hypocholesterolemic activity in Sprague-Dawley rat assessed as serum cholesterol level at 50 mg/kg/day, po administered via intubation measured on day 16 by Liebermann-Burchard reaction (reference value: 100 +/- 8%); type: functional
Rattus norvegicus [13] = assay: Hypocholesterolemic activity in rat assessed as [14C]palmitic acid level in feces at 10 mg/kg/day administered for 1 week measured after 22 hrs on day 7 by scintillation counting analysis (reference value: 75.52 +/- 6.21%); type: functional
How it was run: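 Male Sprague-Dawley rats on lab chow dosed orally once daily for 1 week at 10 mg/kg/day, suspended in 1% CMC, or given vehicle alone. On day 7, 5 μCi [1-14C]palmitic acid given orally. Killed after 22 hr; organs made into 10% water homogenates. Aliquots of 0.1 cc of homogenate, urine, blood or feces were digested and scintillation counted. Output is % of dose per tissue, N = 6.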

Rattus norvegicus [14] = assay: Effect on kidney weight in rat at 50 mg/kg/day administered for 16 days measured 24 hrs after last drug dosage relative to total body weight (reference value: 0.92 +/- 0.04%); type: ADME, organism-based; conditions: in vivo
Rattus norvegicus [15] = assay: Effect on vesicular gland weight in rat at 50 mg/kg/day administered for 16 days measured 24 hrs after last drug dosage relative to total body weight (reference value: 0.10 +/- 0.04%); type: ADME, organism-based; conditions: in vivo
Rattus norvegicus [16] = assay: Hypocholesterolemic activity in Sprague-Dawley rat assessed as serum cholesterol level at 5 mg/kg/day, po administered via intubation measured on day 4 by Liebermann-Burchard reaction (reference value: 100 +/- 7%); type: functional
Rattus norvegicus [17] = assay: Effect on food intake in rat at 50 mg/kg/day measured during first week (reference value: 19.1 +/- 1.7 gms); type: ADME, organism-based; conditions: in vivo
How it was run: (§2)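 Male rats dosed orally at 1, 5, 10 or 50 mg/kg/day in 1% CMC. Average food intake in grams per rat per week measured over a 2-week period, first and second weeks reported separately. N = 8, Student's t test against the 1% CMC control.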

Rattus norvegicus [18] = assay: Effect on lipid content in rat liver at 10 mg/kg/day administered for 16 days (reference value: 100 +/- 16%); type: ADME, organism-based; conditions: in vivo, 384 h
Rattus norvegicus [19] = assay: Effect on liver weight in rat at 1 mg/kg/day administered for 16 days measured 24 hrs after last drug dosage relative to total body weight (reference value: 4.22 +/- 0.29%); type: ADME, organism-based; conditions: in vivo
Rattus norvegicus [20] = assay: Effect on vas deferens and epididymis weight in rat at 5 mg/kg/day administered for 16 days measured 24 hrs after last drug dosage relative to total body weight (reference value: 0.22 +/- 0.04%); type: ADME, organism-based; conditions: in vivo
Rattus norvegicus [21] = assay: Hypocholesterolemic activity in rat assessed as [14C]cholesterol level in urine at 10 mg/kg/day administered for 1 week measured after 22 hrs on day 7 by scintillation counting analysis (reference value: 0.14 +/- 0.06%); type: functional; how it was run: as §1
Rattus norvegicus [22] = assay: Effect on food intake in rat at 1 mg/kg/day measured during second week (reference value: 23.4 +/- 1.8 gms); type: ADME, organism-based; conditions: in vivo; how it was run: as §2
Rattus norvegicus [23] = assay: Effect on vas deferens and epididymis weight in rat at 50 mg/kg/day administered for 16 days measured 24 hrs after last drug dosage relative to total body weight (reference value: 0.22 +/- 0.04%); type: ADME, organism-based; conditions: in vivo
Rattus norvegicus [24] = assay: Effect on body weight in rat at 50 mg/kg/day administered for 16 days measured on day 16 (reference value: 233 +/- 16 gms); type: ADME, organism-based; conditions: in vivo, 384 h
How it was run: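 Male Sprague-Dawley rats with chow and water ad libitum. Compound suspended in 1% CMC-water and given orally by intubation needle at 11:00 a.m., 1, 5, 10 or 50 mg/kg/day, for 16 days. Body weight (g) recorded on days 0, 7 and 16. N = 8.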

Rattus norvegicus [25] = assay: Effect on food intake in rat at 10 mg/kg/day measured during first week (reference value: 19.1 +/- 1.7 gms); type: ADME, organism-based; conditions: in vivo; how it was run: as §2
Rattus norvegicus [26] = assay: Effect on spleen weight in rat at 5 mg/kg/day administered for 16 days measured 24 hrs after last drug dosage relative to total body weight (reference value: 0.55 +/- 0.12%); type: ADME, organism-based; conditions: in vivo
Rattus norvegicus [27] = assay: Effect on food intake in rat at 10 mg/kg/day measured during second week (reference value: 23.4 +/- 1.8 gms); type: ADME, organism-based; conditions: in vivo; how it was run: as §2
Rattus norvegicus [28] = assay: Hypocholesterolemic activity in rat assessed as [14C]cholesterol recover at 10 mg/kg/day administered for 1 week measured after 22 hrs on day 7 by scintillation counting analysis (reference value: 99.11%); type: functional; how it was run: as §1

SMILES: Cc1ccc(OCC(=O)COc2ccc(C)cc2)cc1
- Activity (Rattus norvegicus [1]): 46%
- Activity (Rattus norvegicus [2]): 50%
- Activity (Rattus norvegicus [3]): 1.03%
- Activity (Rattus norvegicus [4]): 22.19%
- Activity (Rattus norvegicus [5]): 0.13%
- Activity (Rattus norvegicus [6]): 0.24%
- Activity (Rattus norvegicus [7]): 1.29%
- Activity (Rattus norvegicus [8]): 0.4%
- Activity (Rattus norvegicus [9]): 0.11%
- Activity (Rattus norvegicus [10]): 4.57%
- Activity (Rattus norvegicus [11]): 222%
- Activity (Rattus norvegicus [12]): 44%
- Activity (Rattus norvegicus [13]): 63.52%
- Activity (Rattus norvegicus [14]): 0.88%
- Activity (Rattus norvegicus [15]): 0.15%
- Activity (Rattus norvegicus [16]): 74%
- Activity (Rattus norvegicus [17]): 18.9 g
- Activity (Rattus norvegicus [18]): 88%
- Activity (Rattus norvegicus [19]): 4%
- Activity (Rattus norvegicus [20]): 0.21%
- Activity (Rattus norvegicus [21]): 0.94%
- Activity (Rattus norvegicus [22]): 29.2 g
- Activity (Rattus norvegicus [23]): 0.25%
- Activity (Rattus norvegicus [24]): 232 g
- Activity (Rattus norvegicus [25]): 18.2 g
- Activity (Rattus norvegicus [26]): 0.44%
- Activity (Rattus norvegicus [27]): 28.6 g
- Activity (Rattus norvegicus [28]): 99.94%
